For 17 compounds, Activity, Ratio Ki and Ki results are on record in ChEMBL document CHEMBL2380310, “Discovery of 7-oxopyrazolo[1,5-a]pyrimidine-6-carboxamides as potent and selective CB(2) cannabinoid receptor inverse agonists” (J Med Chem, 2013).

Test [1] deals with T1, Cannabinoid receptor 2 (Homo sapiens, UniProt P34972). Briefly: Inverse agonist activity at human CB2 receptor expressed in CHO cell membrane assessed as increase in forskolin-stimulated cAMP production at 10 uM by scintillation counting analysis relative to WIN55212-2. A digest of the protocol: (§1)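 Whole hCB₂ CHO cells (1 × 10⁶/assay) in HEPES-buffered saline with glucose, pH 7.4, preincubated 10 min at 37 °C with 0.5 mM Ro 20-1724. Compound at 1 or 10 μM with 1 μM forskolin. Stopped with cold 6% TCA, ether-extracted; cAMP measured by [³H]cAMP competition binding with adrenal binding protein. Expressed as % increase versus WIN 55,212-2 (set −100%); n = 4.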
(cAMP levels reflect the balance of adenylyl cyclase and phosphodiesterase activity.)

Test [2] has as its target T1, Cannabinoid receptor 2. As to the kind of experiment: Inverse agonist activity at human CB2 receptor expressed in CHO cell membrane assessed as increase in forskolin-stimulated cAMP production at 1 uM by scintillation counting analysis relative to WIN55212-2. A digest of the protocol: as §1
Test [3] is filed under the species Homo sapiens. As to the kind of experiment: Selectivity index, ratio of Ki for human CB1 receptor to Ki for human CB2 receptor.
Test [4] addresses T1, Cannabinoid receptor 2. Briefly: Displacement of [3H]CP-55940 from human CB2 receptor expressed in CHO cell membrane after 60 mins by scintillation counting analysis. Format: cell membranes. A digest of the protocol:
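Human CB₂-expressing CHO cell membranes in 50 mM Tris-HCl, 0.5% BSA, 5 mM MgCl₂, 1 mM EDTA, pH 7.4. Binding of 0.5 nM [³H]CP-55,940 competed with 1 nM–10 μM compound for 60 min at 30 °C, then GF/C filtration and scintillation counting. Ki by Cheng-Prusoff from IC50; mean SEM of n = 4.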
(Loss of bound radioactivity is the signal in a displacement assay; it reports binding, not function.)

Test [5] concerns the target T2, Cannabinoid receptor 1 (Homo sapiens, UniProt P21554). Briefly: Displacement of [3H]CP-55940 from human CB1 receptor expressed in CHO cell membrane after 90 mins by scintillation counting analysis. Format: cell membranes. A digest of the protocol: (§2)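 Membranes from CHO cells stably expressing human CB₁ (G418-maintained), suspended in 50 mM Tris-HCl, 0.5% BSA, 5 mM MgCl₂, 2.5 mM EDTA, pH 7.4. Displacement of 0.5 nM [³H]CP-55,940 by 1 nM–10 μM compound, 90 min, 30 °C. Filtration on GF/C, scintillation counting. Cheng-Prusoff Ki, LIGAND fitting; mean SEM, n = 4.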

The target in test [6] is T2, Cannabinoid receptor 1. Briefly: Displacement of [3H]CP-55940 from human CB1 receptor expressed in CHO cell membrane at > 10 uM after 90 mins by scintillation counting analysis. Format: cell membranes. A digest of the protocol:
as §2

For test [7], the target named is Cannabinoid receptor 1 (Rattus norvegicus) (UniProt P20272). Briefly: Displacement of [3H]CP-55940 from Sprague-Dawley rat brain CB1 receptor at > 10 uM after 90 mins by scintillation counting analysis. A digest of the protocol:
(§3)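 Competition with [³H]CP-55,940 (1.0 nM stated in rat CB₁ section; 0.5 nM in general protocol) against 1 nM–10 μM compound, 90 min at 30 °C. GF/C filtration, scintillation counting. Ki via Cheng-Prusoff; mean SEM, n = 4.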

Test [8] addresses Cannabinoid receptor 1 (Rattus norvegicus, UniProt P20272). Briefly: Displacement of [3H]CP-55940 from Sprague-Dawley rat brain CB1 receptor after 90 mins by scintillation counting analysis. A digest of the protocol:
as §3

For test [9], the target named is T3, Cannabinoid receptor 2 (Rattus norvegicus, UniProt Q9QZN9).
T3 sequence (Q9QZN9 whole entry): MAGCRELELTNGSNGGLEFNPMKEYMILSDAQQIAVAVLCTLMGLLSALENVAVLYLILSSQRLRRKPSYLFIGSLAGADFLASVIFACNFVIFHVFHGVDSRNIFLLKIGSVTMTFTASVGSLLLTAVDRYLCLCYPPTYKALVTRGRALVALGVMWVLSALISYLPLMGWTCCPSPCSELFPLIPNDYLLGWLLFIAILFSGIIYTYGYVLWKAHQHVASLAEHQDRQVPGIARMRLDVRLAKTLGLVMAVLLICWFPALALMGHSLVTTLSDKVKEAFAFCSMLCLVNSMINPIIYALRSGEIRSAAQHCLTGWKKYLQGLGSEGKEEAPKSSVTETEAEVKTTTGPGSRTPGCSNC
Briefly: Displacement of [3H]CP-55940 from Sprague-Dawley rat spleen CB2 receptor after 60 mins by scintillation counting analysis. A digest of the protocol: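 Competed against 0.5 nM [³H]CP-55,940 using 1 nM–10 μM compound for 60 min at 30 °C. Bound ligand collected on GF/C filters and counted. Ki from IC50 by Cheng-Prusoff; mean SEM of n = 4.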

T1 sequence (P34972 whole entry): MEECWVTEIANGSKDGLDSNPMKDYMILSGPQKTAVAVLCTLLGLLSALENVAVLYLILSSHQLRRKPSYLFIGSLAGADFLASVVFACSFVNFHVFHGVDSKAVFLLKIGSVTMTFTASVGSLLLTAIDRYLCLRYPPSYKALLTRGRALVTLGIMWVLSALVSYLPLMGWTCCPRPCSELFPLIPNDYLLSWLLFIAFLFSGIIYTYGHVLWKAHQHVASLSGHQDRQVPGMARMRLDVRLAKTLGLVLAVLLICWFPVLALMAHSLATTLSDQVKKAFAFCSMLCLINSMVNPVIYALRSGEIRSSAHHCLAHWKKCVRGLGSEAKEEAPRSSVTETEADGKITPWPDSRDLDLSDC
Sequence of Cannabinoid receptor 1 (Rattus norvegicus, UniProt P20272) (P20272 whole entry): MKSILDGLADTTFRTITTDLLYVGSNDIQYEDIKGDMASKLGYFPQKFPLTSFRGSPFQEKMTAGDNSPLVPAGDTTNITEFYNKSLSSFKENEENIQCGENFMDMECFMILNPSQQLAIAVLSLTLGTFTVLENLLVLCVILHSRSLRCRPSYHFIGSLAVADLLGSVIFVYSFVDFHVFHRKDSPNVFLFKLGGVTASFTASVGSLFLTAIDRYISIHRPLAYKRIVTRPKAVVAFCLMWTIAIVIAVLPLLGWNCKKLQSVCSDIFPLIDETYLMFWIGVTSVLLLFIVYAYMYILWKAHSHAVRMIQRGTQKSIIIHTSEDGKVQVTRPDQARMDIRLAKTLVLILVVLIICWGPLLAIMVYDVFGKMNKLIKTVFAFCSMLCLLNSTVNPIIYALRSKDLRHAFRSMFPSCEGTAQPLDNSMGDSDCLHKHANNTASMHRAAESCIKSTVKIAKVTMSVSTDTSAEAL
Sequence of Cannabinoid receptor 1 (Rattus norvegicus) (P20272 whole entry): as above
T2 sequence (P21554 whole entry): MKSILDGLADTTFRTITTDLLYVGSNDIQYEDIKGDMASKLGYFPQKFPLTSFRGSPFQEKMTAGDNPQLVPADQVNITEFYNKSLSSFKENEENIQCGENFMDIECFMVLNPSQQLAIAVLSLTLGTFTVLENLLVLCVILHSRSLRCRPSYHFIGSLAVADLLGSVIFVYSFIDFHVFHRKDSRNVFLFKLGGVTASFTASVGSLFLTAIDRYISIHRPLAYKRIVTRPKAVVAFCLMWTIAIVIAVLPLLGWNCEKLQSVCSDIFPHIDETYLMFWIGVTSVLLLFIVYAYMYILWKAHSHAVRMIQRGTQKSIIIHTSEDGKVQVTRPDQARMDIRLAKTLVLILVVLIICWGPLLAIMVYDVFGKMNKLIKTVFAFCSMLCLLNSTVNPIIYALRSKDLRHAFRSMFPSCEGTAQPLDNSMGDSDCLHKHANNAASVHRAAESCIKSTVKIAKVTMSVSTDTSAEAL

For the compound `CCCCCn1cc(C(=O)NC2CCCCCC2)c(=O)n2nc(-c3ccc(Cl)cc3Cl)cc12`, the Activity in test [1] worked out at 77%; in test [2], 61%; in [6], 39%; in [7], 49%. Besides, in [3], the Ratio Ki was over 270. The Ki is 37 nM in [4], over 10 µM in test [5], over 10 µM in test [8] and 40 nM in test [9].

On to `CCCCCn1cc(C(=O)NC2CCCCC2)c(=O)n2nc(-c3ccco3)cc12`, for which the Activity in [1] amounted to 103%; in test [2], 73%; in [6] it was 21%; in [7], 30%. In [3], the Ratio Ki was over 1050. In addition, the Ki was 9.52 nM in test [4], over 10 µM in [5], over 10 µM in test [8] and 10.4 nM in test [9].

With `CCCCCn1cc(C(=O)NC2CCCCC2)c(=O)n2nc(-c3ccc(C)cc3)cc12`, the Activity in [1] came to 93%; in test [2] it was 63%; in test [6], 20%; in [7], 25%. Besides, in test [3], the Ratio Ki is over 175. Also, the Ki in test [4] is 57 nM; in test [5], over 10 µM; in test [8], over 10 µM; in test [9], 62 nM.

As for `CCCCCn1cc(C(=O)NC23CC4CC(CC(C4)C2)C3)c(=O)n2nc(-c3ccc(Cl)cc3Cl)cc12`, the Activity in test [1] was found to be 112%; in test [2], 87%; in test [6], 37%; in [7], 40%. Moreover, in [3], the Ratio Ki was over 333. In addition, the inhibition constant (Ki) in test [4] is 30 nM; in test [5], over 10 µM; in test [8], over 10 µM; in test [9] it was 35 nM.

For `CCCCCn1cc(C(=O)NC23CC4CC(CC(C4)C2)C3)c(=O)n2nc(-c3cc(C)cs3)cc12`, the Activity in test [1] came out at 97%; in [2], 71%; in [6] it was 13%; in test [7], 15%. Also, the Ratio Ki in test [3] was over 666. The inhibition constant (Ki) in [4] is 15 nM; in [5] it was over 10 µM; in test [8], over 10 µM; in test [9], 18 nM.

Take `CCCCCn1cc(C(=O)NC23CC4CC(CC(C4)C2)C3)c(=O)n2nc(C)c(-c3ccc(OC)cc3)c12`: the Activity came to 60% in [1], 36% in [2], 4% in [6] and 5% in test [7]. In addition, the Ratio Ki in [3] is over 28. Moreover, the inhibition constant Ki in test [4] was 350 nM; in test [5] it was over 10 µM; in test [8] it was over 10 µM; in [9], 434 nM.

On to `CCCCCn1cc(C(=O)NC2CCCCC2)c(=O)n2nc(-c3ccc(Cl)cc3)cc12`, for which the Activity was 94% in [1], 79% in test [2], 15% in test [6] and 8% in [7]. In addition, the Ratio Ki in test [3] is over 181. In addition, the Ki in test [4] was 55 nM; in test [5], over 10 µM; in test [8], over 10 µM; in [9], 58 nM.

Consider `CCCCCn1cc(C(=O)NC23CC4CC(CC(C4)C2)C3)c(=O)n2nc(-c3ccccc3Cl)cc12`, for which the Activity in test [1] came to 136%; in test [2], 114%; in test [6] it was 41%; in test [7], 48%. The Ratio Ki in test [3] was over 1610. Moreover, the Ki in [4] was 6.21 nM; in [5], over 10 µM; in test [8] it was over 10 µM; in [9], 6.32 nM.

As for `CCCCCn1cc(C(=O)NC2CCCCCC2)c(=O)n2nc(-c3ccc(C)cc3)cc12`, the Activity turned out to be 107% in test [1], 81% in test [2], 39% in test [6] and 49% in test [7]. In addition, in [3], the Ratio Ki is over 970. For the same compound, the Ki was 10.3 nM in test [4], over 10 µM in test [5], over 10 µM in test [8] and 13.2 nM in test [9].

Turning to `CCCCCn1cc(C(=O)NC23CC4CC(CC(C4)C2)C3)c(=O)n2nc(-c3ccc(Cl)cc3)cc12`, the Activity in test [1] amounted to 183%; in [2], 144%; in [6], 13%; in test [7], 10%. Moreover, in test [3], the Ratio Ki was over 2580. Further, the Ki in test [4] was 3.88 nM; in test [5] it was over 10 µM; in test [8], over 10 µM; in test [9] it was 4.21 nM.

Turning to `CCCCCn1cc(C(=O)NC23CC4CC(CC(C4)C2)C3)c(=O)n2nc(-c3ccc(C)s3)cc12`, the Activity in test [1] was 68%; in [2], 38%; in test [6] it was 31%; in test [7], 33%. For the same compound, the Ratio Ki in test [3] was over 862. In addition, the inhibitory constant (Ki) in [4] is 11.6 nM; in test [5], over 10 µM; in test [8] it was over 10 µM; in test [9] it was 12.2 nM.

Regarding `CCCCCn1cc(C(=O)NC2CCCCC2)c(=O)n2nc(-c3ccccc3Cl)cc12`, the Activity in test [1] was determined as 55%; in test [2], 37%; in [6], 34%; in [7] it was 40%. In addition, in [3], the Ratio Ki is over 212. The inhibitory constant (Ki) in test [4] was 47 nM; in test [5], over 10 µM; in test [8], over 10 µM; in test [9], 52 nM.

Consider `CCCCCn1cc(C(=O)NC2CCCCCC2)c(=O)n2nc(-c3ccccc3Cl)cc12`, for which the Activity came to 69% in test [1], 53% in test [2], 35% in test [6] and 42% in test [7]. In test [3], the Ratio Ki is over 970. The Ki in test [4] is 10.3 nM; in test [5] it was over 10 µM; in [8], over 10 µM; in [9], 12.3 nM.

As to `CCCCCn1cc(C(=O)NC2CCCCCC2)c(=O)n2nc(-c3ccccc3C)cc12`, the Activity in test [1] is 125%; in test [2], 107%; in test [6], 34%; in test [7] it was 45%. Further, the Ratio Ki in test [3] was over 1120. In addition, the inhibition constant (Ki) in test [4] is 8.93 nM; in test [5], over 10 µM; in test [8], over 10 µM; in test [9], 9.53 nM.

For the compound `CCCCCn1cc(C(=O)NC23CC4CC(CC(C4)C2)C3)c(=O)n2nc(-c3ccoc3)cc12`, the Activity in test [1] is 92%; in test [2], 56%; in test [6] it was 19%; in [7], 17%. Moreover, the Ratio Ki in test [3] was over 990. Further, the Ki in [4] is 10.1 nM; in test [5] it was over 10 µM; in test [8] it was over 10 µM; in [9] it was 12.4 nM.

Turning to `CCCCCn1cc(C(=O)NC23CC4CC(CC(C4)C2)C3)c(=O)n2nc(C)c(-c3ccccc3)c12`, the Activity worked out at 51% in test [1], 34% in test [2], 15% in test [6] and 15% in [7]. The Ratio Ki in test [3] was over 55. For the same compound, the Ki in test [4] is 181 nM; in test [5], over 10 µM; in [8] it was over 10 µM; in test [9], 214 nM.

For `CCCCCn1cc(C(=O)NC23CC4CC(CC(C4)C2)C3)c(=O)n2nc(-c3ccccc3C)cc12`, the Activity in [1] is 184%; in [2] it was 155%; in [6], 22%; in test [7] it was 30%. In addition, the Ratio Ki in [3] was over 3500. The inhibition constant Ki is 2.86 nM in test [4], over 10 µM in test [5], over 10 µM in [8] and 3.21 nM in [9].

In general, Ki refers to a dissociation constant, usually derived from enzyme kinetics or from competition with a known ligand.
